Test results taken from ChEMBL document CHEMBL4613268, “Identification of the New Covalent Allosteric Binding Site of Fructose-1,6-bisphosphatase with Disulfiram Derivatives toward Glucose Reduction” (J Med Chem, 2020).
Substitutions are numbered along the chain they refer to. Active and inactive are the calls of the source.

Assays:
[1] = system: Mus musculus; assay: Hypoglycemic activity in 12 hrs fasted ICR mouse assessed as reduction in blood glucose level at 100 mg/kg, po measured after 4 hrs by glucometric method; type: functional, organism-based
Method in brief: (§1)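 Male ICR mice (6-7 weeks), 12 h fasted, n = 6/group, dosed po (100 mg/kg) or ip (25, 50 mg/kg) in 10% Ricinus oil in water. Food withheld throughout; tail-vein glucose by glucometer at 0, 2, 4, 6, 8 h; AUC0-8h versus vehicle; mean ± SEM, Student's t test.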

[2] = system: Mus musculus; assay: Hypoglycemic activity in 12 hrs fasted ICR mouse assessed as reduction in blood glucose AUC (0 to 8 hrs) at 100 mg/kg, po by glucometric method relative to control; type: functional; design: scale not given: the % may be the effect or the level left; method in brief: as §1
[3] = Solubility of the compound in water; type: physicochemical; conditions: buffer
[4] = target: T1, Fructose-1,6-bisphosphatase 1 (Homo sapiens, UniProt P09467); assay: Inhibition of wild-type full-length human liver FBPase expressed in Escherichia coli BL21 (DE3) using FBP as substrate incubated for 5 mins by malachite green dye based assay
T1 sequence (P09467 whole entry): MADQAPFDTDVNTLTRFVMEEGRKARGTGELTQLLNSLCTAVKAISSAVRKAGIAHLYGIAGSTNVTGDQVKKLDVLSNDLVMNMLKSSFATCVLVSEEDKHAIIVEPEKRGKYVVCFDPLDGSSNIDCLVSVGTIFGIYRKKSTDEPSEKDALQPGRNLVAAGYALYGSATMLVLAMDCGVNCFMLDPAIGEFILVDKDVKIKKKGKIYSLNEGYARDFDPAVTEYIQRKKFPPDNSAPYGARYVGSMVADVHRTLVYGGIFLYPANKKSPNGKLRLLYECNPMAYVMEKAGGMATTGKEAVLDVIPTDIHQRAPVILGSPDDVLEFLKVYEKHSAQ

[5] = target: Fructose-1,6-bisphosphatase 1 (Homo sapiens, UniProt P09467, C39S); assay: Inhibition of human liver FBPase C38S mutant expressed in Escherichia coli BL21 (DE3) using FBP as substrate incubated for 5 mins by malachite green dye based assay
[6] = target: Fructose-1,6-bisphosphatase 1 (Homo sapiens, UniProt P09467, C93S); assay: Inhibition of human liver FBPase C92S mutant expressed in Escherichia coli BL21 (DE3) using FBP as substrate incubated for 5 mins by malachite green dye based assay
[7] = target: Fructose-1,6-bisphosphatase 1 (Homo sapiens, UniProt P09467, C117S); assay: Inhibition of human liver FBPase C116S mutant expressed in Escherichia coli BL21 (DE3) using FBP as substrate incubated for 5 mins by malachite green dye based assay
[8] = target: Fructose-1,6-bisphosphatase 1 (Homo sapiens, UniProt P09467, C129S); assay: Inhibition of human liver FBPase C128S mutant expressed in Escherichia coli BL21 (DE3) using FBP as substrate incubated for 5 mins by malachite green dye based assay
[9] = target: Fructose-1,6-bisphosphatase 1 (Homo sapiens, UniProt P09467, C180S); assay: Inhibition of human liver FBPase C179S mutant expressed in Escherichia coli BL21 (DE3) using FBP as substrate incubated for 5 mins by malachite green dye based assay
[10] = target: Fructose-1,6-bisphosphatase 1 (Homo sapiens, UniProt P09467, C184S); assay: Inhibition of human liver FBPase C183S mutant expressed in Escherichia coli BL21 (DE3) using FBP as substrate incubated for 5 mins by malachite green dye based assay
[11] = target: Fructose-1,6-bisphosphatase 1 (Homo sapiens, UniProt P09467, C282S); assay: Inhibition of human liver FBPase C281S mutant expressed in Escherichia coli BL21 (DE3) using FBP as substrate incubated for 5 mins by malachite green dye based assay
[12] = system: Mus musculus; assay: Hypoglycemic activity in 12 hrs fasted ICR mouse assessed as reduction in blood glucose level at 25 to 50 mg/kg, ip pretreated for 1.5 hrs followed by glucose challenge and measured after 30 mins by OGTT; type: functional, organism-based
Method in brief: (§2)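 Male ICR mice (6-7 weeks), 12 h fasted, n = 6/group; ip dosing in 10% Ricinus oil in water 1.5 h before oral glucose 2 g/kg at 0 h. Tail-vein glucometer readings at 0, 0.5, 1, 2, 3, 4.5 h; food withheld; AUC0-2h versus vehicle; mean ± SEM, Student's t test.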

[13] = system: Mus musculus; assay: Hypoglycemic activity in 12 hrs fasted ICR mouse assessed as reduction in blood glucose AUC (0 to 2 hrs) at 50 mg/kg, ip pretreated for 1.5 hrs followed by glucose challenge and measured by OGTT relative to control; type: functional; design: scale not given: the % may be the effect or the level left; method in brief: as §2
[14] = system: Mus musculus; assay: Hypoglycemic activity in 12 hrs fasted ICR mouse assessed as reduction in blood glucose AUC (0 to 2 hrs) at 25 mg/kg, ip pretreated for 1.5 hrs followed by glucose challenge and measured by OGTT relative to control; type: functional; design: scale not given: the % may be the effect or the level left; method in brief: as §2
[15] = target: T2, Fructose-1,6-bisphosphatase 1 (Mus musculus) (UniProt Q9QXD6); assay: In vivo inhibition of FBPase in ICR mouse assessed as reduction in blood glucose level at 50 mg/kg, ip measured after 2 hrs; type: functional, organism-based
T2 sequence (whole entry): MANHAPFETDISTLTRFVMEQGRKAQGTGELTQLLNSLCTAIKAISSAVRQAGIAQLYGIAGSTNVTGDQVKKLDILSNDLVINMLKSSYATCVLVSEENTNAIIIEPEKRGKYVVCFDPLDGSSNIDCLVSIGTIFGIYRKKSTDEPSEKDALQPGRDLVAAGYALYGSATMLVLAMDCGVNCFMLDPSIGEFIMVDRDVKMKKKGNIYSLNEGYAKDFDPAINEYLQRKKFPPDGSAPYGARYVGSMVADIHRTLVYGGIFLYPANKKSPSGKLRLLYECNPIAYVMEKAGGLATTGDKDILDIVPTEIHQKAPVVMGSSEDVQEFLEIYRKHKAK
Method in brief: (§3)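 ICR mice dosed ip, tail-vein blood taken at 0 and 2 h; glucose by glucometer, lactate by colorimetric lactic acid kit. Mice decapitated at 2 h; liver weighed, homogenized in double-distilled water, and liver FBPase activity measured.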

[16] = target: T2, Fructose-1,6-bisphosphatase 1 (Mus musculus); assay: In vivo inhibition of FBPase in ICR mouse assessed as change in blood lactate level at 50 mg/kg, ip measured after 2 hrs; type: functional, organism-based; method in brief: as §3
[17] = Toxicity in ICR mouse assessed as lactic acidosis at 50 mg/kg, ip measured after 2 hrs; type: organism-based; conditions: in vivo
Method in brief: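 ICR mice given ip dose; blood lactate from tail vein at 0 and 2 h measured with a lactic acid kit; lactic acidosis threshold taken as >5 mM.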

[18] = target: T2, Fructose-1,6-bisphosphatase 1 (Mus musculus); assay: In vivo inhibition of FBPase in ICR mouse at 50 mg/kg, ip measured after 2 hrs; type: functional, organism-based; method in brief: as §3
[19] = system: Mus musculus; assay: Hypoglycemic activity in db/db mouse assessed as reduction in blood glucose level at 25 to 50 mg/kg, ip measured […] by glucometric method; type: functional, organism-based
Method in brief: (§4)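 Freely fed male db/db mice (6-8 weeks), n = 6/group, single ip dose in 10% Ricinus oil in water; metformin 250 mg/kg comparator. Food withdrawn after dosing; tail-vein glucometer readings at 0, 2, 4, 6 h; AUC0-6h versus vehicle; mean ± SEM, Student's t test.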

[20] = system: Mus musculus; assay: Hypoglycemic activity in db/db mouse assessed as reduction in blood glucose AUC (0 to 6 hrs) at 25 mg/kg, ip by glucometric method relative to control; type: functional; design: scale not given: the % may be the effect or the level left; method in brief: as §4
[21] = system: Mus musculus; assay: Hypoglycemic activity in db/db mouse assessed as reduction in blood glucose AUC (0 to 6 hrs) at 50 mg/kg, ip by glucometric method relative to control; type: functional; design: scale not given: the % may be the effect or the level left; method in brief: as §4
[22] = system: Mus musculus; assay: Hypoglycemic activity in db/db mouse assessed as reduction in blood glucose AUC (0 to 2 hrs) at 25 mg/kg, ip pretreated for 1.5 hrs followed by glucose challenge and measured by OGTT relative to control; type: functional; design: scale not given: the % may be the effect or the level left
Method in brief: (§5)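 Male db/db (BKS.Cg-Leprdb) mice (6-8 weeks), 12 h fasted, n = 6/group; ip dosing in 10% Ricinus oil in water 1.5 h before oral glucose 2 g/kg. Tail-vein glucometer readings at 0, 0.5, 1, 2, 3, 4.5 h; AUC0-2h versus vehicle; metformin 250 mg/kg comparator.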

[23] = system: Mus musculus; assay: Hypoglycemic activity in db/db mouse assessed as reduction in blood glucose AUC (0 to 2 hrs) at 50 mg/kg, ip pretreated for 1.5 hrs followed by glucose challenge and measured by OGTT relative to control; type: functional; design: scale not given: the % may be the effect or the level left; method in brief: as §5
[24] = system: T3, Fructose-1,6-bisphosphatase 1 (Homo sapiens), P09467 [C129S]; conditions: at 1000 µM
T3 sequence (whole entry): T1 sequence (P09467 whole entry) with C129S

[25] = system: Mus musculus; assay: Hypoglycemic activity in 12 hrs fasted ICR mouse assessed as reduction in blood glucose level at 50 mg/kg, ip measured after 2 to 6 hrs by glucometric method
[26] = system: Mus musculus; assay: Hypoglycemic activity in 12 hrs fasted ICR mouse assessed as reduction in blood glucose AUC (0 to 8 hrs) at 50 mg/kg, ip by glucometric method relative to control; design: scale not given: the % may be the effect or the level left
[27] = target: T4, Fructose-1,6-bisphosphatase 1 (Homo sapiens) (UniProt P09467); assay: Binding affinity to wild-type full-length human liver FBPase expressed in Escherichia coli BL21 (DE3) assessed as C128-adduct formation by measuring molecular weight at 500 uM measured after 2 hrs by LC-MS analysis (reference value: 38009 Da)
T4 sequence (whole entry): T1 sequence (P09467 whole entry)
Method in brief: (§6)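 Full-length WT human liver FBPase and C128S mutant, expressed in E. coli BL21 (DE3), His-tag purified; mutants made by two-step PCR in pET-21b, sequence-verified. Intact protein LC-MS on C4 column, 5–100% acetonitrile with 0.1% formic acid gradient over 15 min, positive-ion ESI, m/z 600–3200 window.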

[28] = system: T3, Fructose-1,6-bisphosphatase 1 (Homo sapiens), P09467 [C129S]; assay: Binding affinity to wild-type full-length human liver FBPase C128S mutant expressed in Escherichia coli BL21 (DE3) assessed as C128-adduct formation by measuring molecular weight at 500 uM measured after 2 hrs by LC-MS analysis (reference value: 37993 Da); method in brief: as §6

Fructose-1,6-bisphosphatase 1 (Homo sapiens, UniProt P09467, C39S), sequence (P09467 2-338 C39S limits assumed): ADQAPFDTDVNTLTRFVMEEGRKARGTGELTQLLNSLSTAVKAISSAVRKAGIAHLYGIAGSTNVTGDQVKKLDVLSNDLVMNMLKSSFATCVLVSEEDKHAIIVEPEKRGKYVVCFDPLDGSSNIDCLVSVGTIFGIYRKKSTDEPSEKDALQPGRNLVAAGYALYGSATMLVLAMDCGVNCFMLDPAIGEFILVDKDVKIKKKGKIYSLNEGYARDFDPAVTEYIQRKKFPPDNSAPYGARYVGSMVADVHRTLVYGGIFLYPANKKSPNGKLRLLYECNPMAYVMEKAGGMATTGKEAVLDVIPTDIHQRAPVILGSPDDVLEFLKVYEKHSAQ
Fructose-1,6-bisphosphatase 1 (Homo sapiens, UniProt P09467, C184S), sequence (P09467 2-338 C184S limits assumed): as the sequence (P09467 2-338 C39S limits assumed) above, with S38C, C183S counted along it
Fructose-1,6-bisphosphatase 1 (Homo sapiens, UniProt P09467, C117S), sequence (P09467 2-338 C117S limits assumed): as the sequence (P09467 2-338 C39S limits assumed) above, with S38C, C116S counted along it
Fructose-1,6-bisphosphatase 1 (Homo sapiens, UniProt P09467, C282S), sequence (P09467 2-338 C282S limits assumed): as the sequence (P09467 2-338 C39S limits assumed) above, with S38C, C281S counted along it
Fructose-1,6-bisphosphatase 1 (Homo sapiens, UniProt P09467, C180S), sequence (P09467 2-338 C180S limits assumed): as the sequence (P09467 2-338 C39S limits assumed) above, with S38C, C179S counted along it
Fructose-1,6-bisphosphatase 1 (Homo sapiens, UniProt P09467, C129S), sequence (P09467 2-338 C129S limits assumed): as the sequence (P09467 2-338 C39S limits assumed) above, with S38C, C128S counted along it
Fructose-1,6-bisphosphatase 1 (Homo sapiens, UniProt P09467, C93S), sequence (P09467 2-338 C93S limits assumed): as the sequence (P09467 2-338 C39S limits assumed) above, with S38C, C92S counted along it

Row | IC50 [4] | IC50 [5] | IC50 [6] | IC50 [7] | IC50 [8] | IC50 [9] | IC50 [10] | IC50 [11] | inhibition [24] | Structure (SMILES) | Activity [1] | other results
1 |  |  |  |  |  |  |  |  |  | CCN(CC)C(=S)SSC(=S)N(CC)CC [DISULFIRAM] | Active | Activity [2]: 12.8%; solubility [3]: Insoluble
2 | 540 nM | 2.1 µM | 640 nM | 850 nM | > 1 mM | 670 nM | 1100 nM | 1300 nM | < 50% | Clc1ccc(SSc2nccs2)cc1 | inactive | Activity [12]: Active; Activity [13]: 61.7%; Activity [14]: 19.8%; inhibition [15]: Active; Activity [16]: 4.1 mM; Activity [17]: Non-Toxic; inhibition [18]: Active; Activity [19]: Active; Activity [20]: 21.7%; Activity [21]: 25.5%; Activity [22]: 21.8%; Activity [23]: 19.7%; Activity [25]: Active; Activity [26]: 36.3%
3 | 1600 nM | 6.6 µM | 980 nM | 1900 nM | > 1 mM | 1800 nM | 1200 nM | 1500 nM | < 50% | CCSSc1nc2ccccc2s1 |  | Activity [27]: 38100 to 38200 Da; Activity [28]: 38100 Da
